Laboratory results reported in ChEMBL document CHEMBL4219223, “Rational design of pyridyl derivatives of vanillin for the treatment of sickle cell disease” (2018).

How the values were obtained:
[1] = tested on: Erythrocyte; assay: Antisickling activity in human homozygous sickle red blood cells at 2 mM incubated for 2 hrs under hypoxic condition relative to control; format: functional
In short: (§1)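 Sickle (SS) red cell suspensions at 20% hematocrit, with or without compound (0.5, 1.0, 2.0 mM; DMSO <2% final, also in controls), held in air at 37°C for 1 h, then under 4% O2/96% N2 at 37°C for 2 h. Aliquots fixed in 2% glutaraldehyde without air exposure; sickling scored on bright-field images at 40x. Mean ± SD, three biological replicates.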

[2] = tested on: Erythrocyte; assay: Antisickling activity in human homozygous sickle red blood cells at 1 mM incubated for 2 hrs under hypoxic condition relative to control; format: functional; in short: as §1
[3] = target: T1, Hemoglobin HbA (Homo sapiens) (UniProt P69905+P68871); assay: Inhibition of sickle hemoglobin polymerization in human homozygous sickle red blood cells assessed as formation of high oxygen affinity schiff-base adducts at 0.5 mM incubated under air for 1 hr followed by 2 hrs incubation under hypoxic condition by HPLC method relative to control; design: scale not given: the % may be the effect or the level left
In short: (§2)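 Lysates from SS cells (20% hematocrit) exposed to 0.5, 1.0 or 2.0 mM compound, 1 h air then 2 h 4% O2 at 37°C. Cells washed in PBS and lysed hypotonically. Hb S adduct percentage taken from weak cation-exchange HPLC elution patterns (Poly CAT A column). Mean ± SD of three biological replicates.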

[4] = target: T1, Hemoglobin HbA (Homo sapiens); assay: (§3) Induction of R-state stabilization of Hb in human homozygous sickle red blood cells assessed as change in oxygen pressure at which hemolysates are 50% saturated with oxygen at 2 mM incubated under air for 1 hr followed by 2 hrs incubation under hypoxic condition by oxygen equilibrium curve analysis relative to control
In short: (§4)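 SS cells (20% hematocrit) given 0.5–2.0 mM compound, 1 h in air at 37°C, then 2 h hypoxia (4% O2) at 37°C. Cells washed in PBS and lysed hypotonically. About 100 μL clarified lysate placed in 4 ml 0.1 M potassium phosphate, pH 7.0, and read on a Hemox analyzer. ΔP50 = (P50 untreated − P50 treated)/P50 untreated × 100, relative to DMSO controls. Three biological replicates.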

[5] = target: T1, Hemoglobin HbA (Homo sapiens); assay: Inhibition of sickle hemoglobin polymerization in human homozygous sickle red blood cells assessed as formation of high oxygen affinity schiff-base adducts at 1 mM incubated under air for 1 hr followed by 2 hrs incubation under hypoxic condition by HPLC method relative to control; design: scale not given: the % may be the effect or the level left; in short: as §2
[6] = target: T1, Hemoglobin HbA (Homo sapiens); assay: Inhibition of sickle hemoglobin polymerization in human homozygous sickle red blood cells assessed as formation of high oxygen affinity schiff-base adducts at 2 mM incubated under air for 1 hr followed by 2 hrs incubation under hypoxic condition by HPLC method relative to control; design: scale not given: the % may be the effect or the level left; in short: as §2
[7] = target: T1, Hemoglobin HbA (Homo sapiens); assay: as §3, with “at 0.5” for “at 2”; in short: as §4
[8] = target: T1, Hemoglobin HbA (Homo sapiens); assay: as §3, with “at 1” for “at 2”; in short: as §4
[9] = tested on: Erythrocyte; assay: Antisickling activity in human homozygous sickle red blood cells at 0.5 mM incubated for 2 hrs under hypoxic condition relative to control; format: functional; in short: as §1
[10] = target: T1, Hemoglobin HbA (Homo sapiens); assay: Inhibition of sickle hemoglobin polymerization in human cell free hemoglobin matrix assessed as formation of high oxygen affinity schiff-base adducts incubated for 60 to 90 mins by HPLC method relative to control; format: protein-complex assay; design: scale not given: the % may be the effect or the level left
[11] = target: T1, Hemoglobin HbA (Homo sapiens); assay: Inhibition of sickle hemoglobin polymerization in human whole blood assessed as formation of high oxygen affinity schiff-base adducts by HPLC method; format: protein-complex assay; settings: TDE = time-dependent effect
In short: (§5)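 Normal donor whole blood (30% hematocrit) or purified Hb (1.56 mM) incubated with compound (0.5, 1.0, 2.0 mM) at 37°C with shaking at 140 rpm for up to 24 h. Samples taken at 0.5, 1, 2, 4, 8, 12 and 24 h and quenched with cyanoborohydride/borohydride to fix Schiff-base adducts. Adducts quantified by cation-exchange HPLC. Peak read from the %modification-vs-time curve; AUC(0–24) by linear trapezoidal rule.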

[12] = target: T1, Hemoglobin HbA (Homo sapiens); assay: Inhibition of sickle hemoglobin polymerization in human whole blood assessed as formation of high oxygen affinity schiff-base adducts at 2 mM measured at 12 hrs by HPLC method relative to control; format: protein-complex assay; design: scale not given: the % may be the effect or the level left; in short: as §5
[13] = target: T1, Hemoglobin HbA (Homo sapiens); assay: Inhibition of sickle hemoglobin polymerization in human whole blood assessed as formation of high oxygen affinity schiff-base adducts at 2 mM measured after 24 hrs by HPLC method relative to control; format: protein-complex assay; design: scale not given: the % may be the effect or the level left; in short: as §5
[14] = tested on: Erythrocyte; assay: Antisickling activity in human homozygous sickle red blood cells incubated for 2 hrs under hypoxic condition; format: functional, cell-based; in short: as §1
[15] = target: T1, Hemoglobin HbA (Homo sapiens); assay: Inhibition of sickle hemoglobin polymerization in human homozygous sickle red blood cells assessed as formation of high oxygen affinity schiff-base adducts incubated under air for 1 hr followed by 2 hrs incubation under hypoxic condition by HPLC method; in short: as §2
[16] = target: T1, Hemoglobin HbA (Homo sapiens); assay: Induction of R-state stabilization of Hb in human homozygous sickle red blood cells assessed as change in oxygen pressure at which hemolysates are 50% saturated with oxygen incubated under air for 1 hr followed by 2 hrs incubation under hypoxic condition by oxygen equilibrium curve analysis; in short: as §4
[17] = target: T1, Hemoglobin HbA (Homo sapiens); assay: Inhibition of sickle hemoglobin polymerization in human whole blood assessed as formation of high oxygen affinity schiff-base adducts at 2 mM after 2 hrs by HPLC method relative to control; format: protein-complex assay; design: scale not given: the % may be the effect or the level left; in short: as §5
[18] = target: T1, Hemoglobin HbA (Homo sapiens); assay: Inhibition of sickle hemoglobin polymerization in human whole blood assessed as formation of high oxygen affinity schiff-base adducts at 2 mM measured up to 24 hrs by HPLC method relative to control; format: protein-complex assay; design: scale not given: the % may be the effect or the level left; in short: as §5
[19] = target: T1, Hemoglobin HbA (Homo sapiens); assay: Inhibition of sickle hemoglobin polymerization in human whole blood assessed as formation of high oxygen affinity schiff-base adducts at 2 mM measured at 2 hrs by HPLC method relative to control; format: protein-complex assay; design: scale not given: the % may be the effect or the level left; in short: as §5
[20] = target: T1, Hemoglobin HbA (Homo sapiens); assay: Inhibition of sickle hemoglobin polymerization in human cell free hemoglobin matrix assessed as formation of high oxygen affinity schiff-base adducts incubated for 90 mins by HPLC method relative to control; format: protein-complex assay; design: scale not given: the % may be the effect or the level left

T1 sequence (P68871 2-147 partner limits assumed): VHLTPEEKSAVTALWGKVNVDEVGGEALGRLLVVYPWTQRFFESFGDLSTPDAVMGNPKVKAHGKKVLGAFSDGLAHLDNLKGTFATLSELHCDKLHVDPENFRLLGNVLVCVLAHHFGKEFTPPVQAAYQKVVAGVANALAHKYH
T1 sequence (P69905 2-142 limits assumed): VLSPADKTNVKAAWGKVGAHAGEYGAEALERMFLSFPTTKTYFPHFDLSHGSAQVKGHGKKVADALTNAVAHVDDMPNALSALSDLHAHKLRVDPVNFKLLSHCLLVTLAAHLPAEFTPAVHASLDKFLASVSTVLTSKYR

Compound | inhibition at 2000 µM [1] | inhibition at 1000 µM [2] | Activity [3] | Activity [4] | Activity [5] | Activity [6] | Activity [7] | Activity [8] | inhibition at 500 µM [9] | Activity [10] | Activity [11] | Activity [12] | Activity [13] | Activity [14] | Activity [15] | Activity [16] | Activity [17] | Activity [18] | Activity [19] | Activity [20]
COc1ccc(OCc2ccccn2)c(C=O)c1 | 90.3% | 64.8% | 26.3% | 61.4% | 55.3% | 79.5% | 22% | 38.1% | 24.3% | 100% | Tde | 50% | 45% | Dose-dependent effect | Dose-dependent effect | Dose-dependent effect |  |  |  | 
COc1ccc(OCc2ccncc2)c(C=O)c1 | 85.9% | 60.4% | 32.8% | 55.6% | 58.7% | 82.5% | 7.9% | 31.5% | 21.7% | 100% | Tde |  | 15% | Dose-dependent effect | Dose-dependent effect | Dose-dependent effect | 45% | 15% | 50% | 
COc1ccc(C=O)c(OCc2ccccn2)c1 | 51.3% | 13.5% | 12% | 34.2% | 24.8% | 51.6% | 8.1% | 20.9% | 7.6% |  | Tde |  |  | Dose-dependent effect | Dose-dependent effect | Dose-dependent effect |  | 60% |  | 50%
COc1cc(C=O)ccc1O [VANILLIN] | 7.3% | 7.3% | 3.3% | 21% | 5.6% | 12% | 1.2% | 10.6% | 4.2% |  | Tde |  |  | Dose-dependent effect | Dose-dependent effect | Dose-dependent effect |  |  |  | 
COc1ccc(OCc2cccnc2)c(C=O)c1 | 90.5% | 59.5% |  | 75.8% | 79% | 100% | 24.8% | 49.2% | 14.9% | 100% | Tde |  | 25% | Dose-dependent effect | Dose-dependent effect | Dose-dependent effect | 50% | 25% | 50% | 
